Test results: ChEMBL document CHEMBL1125690, “Quinazoline antifolate thymidylate synthase inhibitors: heterocyclic benzoyl ring modifications” (J Med Chem, 1991)

Tests used:
L1210 = assay: In vitro inhibition of L1210 cell growth in culture.; assay type: functional, cell-based; conditions: Mus musculus
How it was run: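 L1210 mouse leukaemia cells grown in culture. The value reported is the IC50 for inhibition of cell growth.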

Thymidylate synthase = Thymidylate synthase (Mus musculus, UniProt P07607); assay: In vitro inhibition of partially purified L1210 thymidylate synthase (TS).
Sequence of Thymidylate synthase (P07607 whole entry): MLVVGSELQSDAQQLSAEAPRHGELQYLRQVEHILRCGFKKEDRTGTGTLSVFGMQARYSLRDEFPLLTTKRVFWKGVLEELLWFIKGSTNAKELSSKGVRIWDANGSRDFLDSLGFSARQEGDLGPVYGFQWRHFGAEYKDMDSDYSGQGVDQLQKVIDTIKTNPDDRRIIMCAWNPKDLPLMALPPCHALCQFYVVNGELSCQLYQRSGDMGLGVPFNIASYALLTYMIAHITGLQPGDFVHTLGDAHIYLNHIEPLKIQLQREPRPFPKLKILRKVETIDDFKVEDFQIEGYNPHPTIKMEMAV

Row | Structure (SMILES) | IC50 (L1210) [nM] | IC50 (Thymidylate synthase) [nM]
1 | Cc1nc2ccc(CN(C)c3ccc(C(=O)N[C@@H](CCC(=O)O)C(=O)O)cn3)cc2c(=O)[nH]1 | 1600 | 4250
2 | Cc1nc(O)c2cc(CN(CCF)c3cnc(C(=O)N[C@H](CCC(=O)O)C(=O)O)s3)ccc2n1 | 20 | 190
3 | C#CCN(Cc1ccc2nc(C)[nH]c(=O)c2c1)c1ccc(C(=O)N[C@@H](CCC(=O)O)C(=O)O)nc1 | 60 | 40
4 | Cc1nc2ccc(CN(C)c3ccc(C(=O)N[C@@H](CCC(=O)O)C(=O)O)nc3)cc2c(=O)[nH]1 | 160 | 350
5 | Cc1nc2ccc(CN(C)c3cnc(C(=O)N[C@@H](CCC(=O)O)C(=O)O)nc3)cc2c(=O)[nH]1 | 1400 | 2340
6 | Cc1nc2ccc(CN(C)c3ccc(C(=O)N[C@@H](CCC(=O)O)C(=O)O)cc3)cc2c(=O)[nH]1 | – | 250
7 | CN(Cc1ccc2nc(CO)nc(O)c2c1)c1cnc(C(=O)N[C@H](CCC(=O)O)C(=O)O)s1 | 300 | 490
8 | Cc1nc(O)c2cc(CN(CCCO)c3cnc(C(=O)N[C@H](CCC(=O)O)C(=O)O)s3)ccc2n1 | 60 | 1740
9 | CCN(Cc1ccc2nc(C)nc(O)c2c1)c1ncc(C(=O)N[C@H](CCC(=O)O)C(=O)O)s1 | 900 | 760
10 | Cc1nc(O)c2cc(CN(CCO)c3cnc(C(=O)N[C@H](CCC(=O)O)C(=O)O)s3)ccc2n1 | 20 | 420
11 | C=CCN(Cc1ccc2nc(C)[nH]c(=O)c2c1)c1ccc(C(=O)N[C@@H](CCC(=O)O)C(=O)O)nc1 | 130 | 760
12 | Cc1nc2ccc(CN(CCF)c3ccc(C(=O)N[C@@H](CCC(=O)O)C(=O)O)nc3)cc2c(=O)[nH]1 | 140 | 160
13 | C=CCN(Cc1ccc2nc(C)nc(O)c2c1)c1cnc(C(=O)N[C@H](CCC(=O)O)C(=O)O)s1 | 13 | 1070
14 | CCN(Cc1ccc2nc(CF)nc(O)c2c1)c1ccc(C(=O)N[C@H](CCC(=O)O)C(=O)O)s1 | 110 | 930
15 | CCN(Cc1ccc2nc(C)nc(O)c2c1)c1cnc(C(=O)N[C@H](CCC(=O)O)C(=O)O)s1 | 8 | 230
16 | Cc1nc(O)c2cc(CNc3cnc(C(=O)N[C@H](CCC(=O)O)C(=O)O)s3)ccc2n1 | 280 | 7120
17 | C#CCN(Cc1ccc2nc(C)nc(O)c2c1)c1cnc(C(=O)N[C@H](CCC(=O)O)C(=O)O)s1 | 8 | 230
18 | CCN(Cc1ccc2nc(C)[nH]c(=O)c2c1)c1ccc(C(=O)N[C@@H](CCC(=O)O)C(=O)O)nc1 | 640 | 150
19 | CCN(Cc1ccc2nc(C)nc(O)c2c1)c1nnc(C(=O)N[C@H](CCC(=O)O)C(=O)O)s1 | 2400 | 940
20 | CCN(Cc1ccc2nc(C)[nH]c(=O)c2c1)c1ccc(C(=O)N[C@@H](CCC(=O)O)C(=O)O)cc1 | – | 260
21 | CCN(Cc1ccc2nc(CF)nc(O)c2c1)c1cnc(C(=O)N[C@H](CCC(=O)O)C(=O)O)s1 | 100 | 220
22 | O=C(O)CC[C@@H](NC(=O)c1ccc(N(CCF)Cc2ccc3nc(CF)nc(O)c3c2)s1)C(=O)O | 670 | 1070

Other lines, results leading:

Row | IC50 (L1210) [nM] | IC50 (Thymidylate synthase) [nM] | Structure (SMILES)
23 | 400 | 1850 | CCCN(Cc1ccc2nc(C)nc(O)c2c1)c1ccc(C(=O)N[C@H](CCC(=O)O)C(=O)O)s1
24 | 16 | 1360 | CN(Cc1ccc2nc(CF)nc(O)c2c1)c1ccc(C(=O)N[C@H](CCC(=O)O)C(=O)O)s1
25 | 7 | – | Cc1nc(O)c2cc(CN(C)c3ccc(C(=O)N[C@H](CCC(=O)O)C(=O)O)s3)ccc2n1
26 | 100 | 1200 | Cc1nc(O)c2cc(CN(CCO)c3ccc(C(=O)N[C@H](CCC(=O)O)C(=O)O)s3)ccc2n1
27 | 3000 | 3360 | Cc1nc(O)c2cc(CN(CCCO)c3ccc(C(=O)N[C@H](CCC(=O)O)C(=O)O)s3)ccc2n1
28 | 3000 | 24800 | Cc1nc(O)c2cc(CNc3ccc(C(=O)N[C@H](CCC(=O)O)C(=O)O)s3)ccc2n1
29 | 16 | 580 | CCN(Cc1ccc2nc(C)nc(O)c2c1)c1ccc(C(=O)N[C@H](CCC(=O)O)C(=O)O)s1
30 | 58 | 1680 | C=CCN(Cc1ccc2nc(C)nc(O)c2c1)c1ccc(C(=O)N[C@H](CCC(=O)O)C(=O)O)s1
31 | 780 | 1360 | CN(Cc1ccc2nc(CO)nc(O)c2c1)c1ccc(C(=O)N[C@H](CCC(=O)O)C(=O)O)s1
32 | 60 | 440 | C#CCN(Cc1ccc2nc(C)nc(O)c2c1)c1ccc(C(=O)N[C@H](CCC(=O)O)C(=O)O)s1
33 | 100 | 550 | Cc1nc(O)c2cc(CN(CCF)c3ccc(C(=O)N[C@H](CCC(=O)O)C(=O)O)s3)ccc2n1
34 | 2700 | 1030 | CCN(Cc1ccc2nc(CO)nc(O)c2c1)c1ccc(C(=O)N[C@H](CCC(=O)O)C(=O)O)s1
35 | 200 | 3080 | Cc1nc(O)c2cc(CN(CC#N)c3ccc(C(=O)N[C@H](CCC(=O)O)C(=O)O)s3)ccc2n1
36 | 6 | 420 | Cc1nc(O)c2cc(CN(C)c3cnc(C(=O)N[C@H](CCC(=O)O)C(=O)O)s3)ccc2n1
